Assay [1] deals with HCT-116/VM46. Put plainly: Ratio of vinblastine IC50 to compound IC50 for vinblastine-resistant human HCT116/VM46 cells. It is filed as functional. In a few lines: (§1)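 Both IC50 values come from the 72 h acid phosphatase (A405) proliferation assay: six concentrations over 0–1,000 or 0–10,000 nM, with each value the mean of 4–16 determinations.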
In assay [2] the test system is HCT-116. Put plainly: Ratio of vinblastine IC50 to compound IC50 for human HCT116 cells. It is filed as functional. The procedure, abridged:
as §1

For assay [3], the system named is HCT-116/VM46. Put plainly: Cytotoxicity against vinblastine-resistant human HCT116/VM46 cells after 72 hrs by phosphatase assay. Format: functional, cell-based. The note with it: HCT-116/VM46, 72 h. In a few lines:
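Cells diluted to 30,000 cells/mL in DMEM with 10% FBS and seeded into 96-well plates (100 μL per well), then grown 24 h at 37 °C under 5% CO2. Test agents were made as 1 mM DMSO stocks with 10-fold serial dilutions and tested at six concentrations over 0–1,000 nM or 0–10,000 nM, in duplicate, for 72 h. Acid phosphatase read-out: substrate in 0.1 M NaOAc pH 5.5 with 0.1% Triton X-100, 15 min at 37 °C, stopped with NaOH, A405. IC50 is the mean of 4–16 determinations.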

Assay [4] concerns HCT-116. Put plainly: Cytotoxicity against human HCT116 cells after 72 hrs by phosphatase assay. It is filed as functional, cell-based. Conditions: HCT-116, 72 h. The procedure, abridged:
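Cells diluted to 30,000 cells/mL in DMEM with 10% FBS and seeded into 96-well plates (100 μL per well), then grown 24 h at 37 °C under 5% CO2. Test agents were made as 1 mM DMSO stocks with 10-fold serial dilutions and tested at six concentrations over 0–1,000 nM or 0–10,000 nM, in duplicate, for 72 h. Acid phosphatase read-out: substrate in 0.1 M NaOAc pH 5.5 with 0.1% Triton X-100, 15 min at 37 °C, stopped with NaOH, A405.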

The target of the next assay is Tubulin (Sus scrofa) (UniProt P02554+P02550). Put plainly: Displacement of [3H]-vinblastine from pig tubulin at 7.2 x 10^-5 M after 60 mins. Format: protein assay. In a few lines:
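Purified porcine tubulin (100 µL tubulin solution diluted with 850 µL general tubulin buffer) preincubated with 25 µL of 7.2 × 10⁻⁵ M ³H-vinblastine, 15 min at 37 °C. Then 25 µL of 7.2 × 10⁻⁵ M unlabeled test alkaloid added, incubation continued 60 min. Displacement of bound ³H-vinblastine measured by a previously described procedure.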

For assay [5], the system named is HCT-116. Put plainly: Ratio of IC50 for vinblastine-resistant human HCT116/VM46 cells to IC50 for human HCT116 cells. Format: functional. The procedure, abridged: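 Ratio of IC50 in HCT116/VM46 to IC50 in HCT116. Both IC50 values come from the 72 h phosphatase (A405) growth inhibition assay: six concentrations up to 1,000 or 10,000 nM, run in duplicate, averaging 4–16 determinations each.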

pIC50: −log10 of the molar value.

Chain of Tubulin (Sus scrofa) (P02550 whole entry, looked up): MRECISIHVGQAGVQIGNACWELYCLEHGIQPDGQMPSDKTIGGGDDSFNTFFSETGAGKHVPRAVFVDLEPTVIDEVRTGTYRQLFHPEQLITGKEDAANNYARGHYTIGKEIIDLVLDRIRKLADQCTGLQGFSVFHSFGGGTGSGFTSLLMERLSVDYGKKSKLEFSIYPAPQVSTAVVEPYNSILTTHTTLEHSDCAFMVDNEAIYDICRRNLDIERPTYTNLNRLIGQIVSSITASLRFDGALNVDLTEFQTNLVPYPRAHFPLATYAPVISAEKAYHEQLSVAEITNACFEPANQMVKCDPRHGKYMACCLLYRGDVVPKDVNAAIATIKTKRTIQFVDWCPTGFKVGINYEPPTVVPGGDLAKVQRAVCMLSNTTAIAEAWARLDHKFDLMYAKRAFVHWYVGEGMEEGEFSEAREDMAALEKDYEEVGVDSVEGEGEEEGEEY
Chain of Tubulin (Sus scrofa) (P02554 whole entry, looked up): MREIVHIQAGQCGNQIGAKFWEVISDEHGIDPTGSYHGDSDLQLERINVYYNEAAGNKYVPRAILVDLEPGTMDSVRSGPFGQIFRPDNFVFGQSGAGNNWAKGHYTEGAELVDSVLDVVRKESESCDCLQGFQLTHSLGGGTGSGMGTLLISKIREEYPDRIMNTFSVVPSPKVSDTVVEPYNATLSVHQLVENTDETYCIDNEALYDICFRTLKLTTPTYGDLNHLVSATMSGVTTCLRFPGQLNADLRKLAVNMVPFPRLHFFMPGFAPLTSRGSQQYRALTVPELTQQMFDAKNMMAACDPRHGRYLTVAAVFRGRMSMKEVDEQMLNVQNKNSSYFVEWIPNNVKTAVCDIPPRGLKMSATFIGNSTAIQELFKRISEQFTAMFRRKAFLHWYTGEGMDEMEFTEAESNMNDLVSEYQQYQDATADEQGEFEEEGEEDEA

One may read the pIC50 as −log10 of the IC50, conventionally taken in molar units. A lower pIC50 goes with a high IC50. `CCNC(=O)N[C@@]1(CC)C[C@H]2CN(CCc3c([nH]c4ccc(F)cc34)[C@@](C(=O)OC)(c3cc4c(cc3OC)N(C)[C@H]3[C@@](O)(C(=O)OC)[C@H](OC(C)=O)[C@]5(CC)C=CCN6CC[C@]43[C@@H]65)C2)C1`: the “Ratio IC50” value with HCT-116/VM46 [1] and in the assay on HCT-116 [2] was 10 each time. Besides, the values for the pIC50 with HCT-116/VM46 [3] and in the assay on HCT-116 [4] were 7.15 and 9.21, respectively.

On to `CC[C@]1(NC(=O)NC(C)C)C[C@H]2CN(CCc3c([nH]c4ccccc34)[C@@](C(=O)OC)(c3cc4c(cc3OC)N(C)[C@H]3[C@@](O)(C(=O)OC)[C@H](OC(C)=O)[C@]5(CC)C=CCN6CC[C@]43[C@@H]65)C2)C1`, for which the “Ratio IC50” value in the assay on HCT-116 [2] was found to be 10. Besides, the results for the pIC50 in the assay with HCT-116/VM46 [3] and in the assay on HCT-116 [4] were 6.28 and 8.24, respectively.

As to `CCNC(=O)N[C@@]1(CC)C[C@H]2CN(CCc3c([nH]c4ccccc34)[C@@](C(=O)OC)(c3cc4c(cc3OC)N(C)[C@H]3[C@@](O)(C(=O)OC)[C@H](OC(C)=O)[C@]5(CC)C=CCN6CC[C@]43[C@@H]65)C2)C1`, the “Ratio IC50” value in the assay on HCT-116 [2] was 10. In addition, the pIC50 in the assay on HCT-116/VM46 [3] was 7.05; with HCT-116 [4], 9.14.

The term inhibition denotes the percentage by which the read-out fell short of the control. A low value points to little suppression. `CC[C@]1(NC(=O)N(C)C)C[C@H]2CN(CCc3c([nH]c4ccccc34)[C@@](C(=O)OC)(c3cc4c(cc3OC)N(C)[C@H]3[C@@](O)(C(=O)OC)[C@H](OC(C)=O)[C@]5(CC)C=CCN6CC[C@]43[C@@H]65)C2)C1`: the inhibition on Tubulin (Sus scrofa) amounted to 45.1%. The “Ratio IC50” value in the assay with HCT-116 [5] stood at 10. The pIC50 in the assay with HCT-116/VM46 [3] was 7.10; in the assay on HCT-116 [4] it was 8.55.

For the compound `CC[C@]1(NC(=O)Nc2ccc(-c3ccccc3)cc2)C[C@H]2CN(CCc3c([nH]c4ccccc34)[C@@](C(=O)OC)(c3cc4c(cc3OC)N(C)[C@H]3[C@@](O)(C(=O)OC)[C@H](OC(C)=O)[C@]5(CC)C=CCN6CC[C@]43[C@@H]65)C2)C1`, the inhibition at Tubulin (Sus scrofa) turned out to be 48.5%. In addition, the pIC50 in the assay on HCT-116/VM46 [3] is 6.33; in the assay on HCT-116 [4] it was 8.16.

In the case of `CC[C@]1(NC(=O)NC2CC2)C[C@H]2CN(CCc3c([nH]c4ccccc34)[C@@](C(=O)OC)(c3cc4c(cc3OC)N(C)[C@H]3[C@@](O)(C(=O)OC)[C@H](OC(C)=O)[C@]5(CC)C=CCN6CC[C@]43[C@@H]65)C2)C1`, the “Ratio IC50” value in the assay on HCT-116 [2] was 10. Besides, the pIC50 in the assay with HCT-116/VM46 [3] is 7.07; with HCT-116 [4], 9.14.

Regarding `CC[C@]1(NC(=S)NC2CCCCC2)C[C@H]2CN(CCc3c([nH]c4ccccc34)[C@@](C(=O)OC)(c3cc4c(cc3OC)N(C)[C@H]3[C@@](O)(C(=O)OC)[C@H](OC(C)=O)[C@]5(CC)C=CCN6CC[C@]43[C@@H]65)C2)C1`, in the assay with HCT-116 [5], the Ratio IC50 was determined as 26. The pIC50 in the assay with HCT-116/VM46 [3] was 6.28; in the assay on HCT-116 [4], 7.70.

With `CC[C@]1(NC(=O)N2CCCCC2)C[C@H]2CN(CCc3c([nH]c4ccccc34)[C@@](C(=O)OC)(c3cc4c(cc3OC)N(C)[C@H]3[C@@](O)(C(=O)OC)[C@H](OC(C)=O)[C@]5(CC)C=CCN6CC[C@]43[C@@H]65)C2)C1`, in the assay on HCT-116 [5], the Ratio IC50 was found to be 10. For the same compound, the values for the pIC50 in the assay on HCT-116/VM46 [3] and in the assay on HCT-116 [4] were 7.30 and 8.41, respectively.

In the case of `CCCNC(=O)N[C@@]1(CC)C[C@H]2CN(CCc3c([nH]c4ccccc34)[C@@](C(=O)OC)(c3cc4c(cc3OC)N(C)[C@H]3[C@@](O)(C(=O)OC)[C@H](OC(C)=O)[C@]5(CC)C=CCN6CC[C@]43[C@@H]65)C2)C1`, the “Ratio IC50” value in the assay on HCT-116 [2] is 10. Also, the pIC50 in the assay with HCT-116/VM46 [3] is 6.66; in the assay with HCT-116 [4], 8.57.

On to `CC[C@]1(O)C[C@H]2CN(CCc3c([nH]c4ccc(F)cc34)[C@@](C(=O)OC)(c3cc4c(cc3OC)N(C)[C@H]3[C@@](O)(C(=O)OC)[C@H](OC(C)=O)[C@]5(CC)C=CCN6CC[C@]43[C@@H]65)C2)C1`, for which the “Ratio IC50” value in the assay with HCT-116 [2] was determined as 8.

As for `CC[C@]1(NC(=S)N(C)C)C[C@H]2CN(CCc3c([nH]c4ccccc34)[C@@](C(=O)OC)(c3cc4c(cc3OC)N(C)[C@H]3[C@@](O)(C(=O)OC)[C@H](OC(C)=O)[C@]5(CC)C=CCN6CC[C@]43[C@@H]65)C2)C1`, the pIC50 in the assay on HCT-116/VM46 [3] was 6.60; with HCT-116 [4], 8.06.

Take `CCNC(=O)N(C)[C@@]1(CC)C[C@H]2CN(CCc3c([nH]c4ccccc34)[C@@](C(=O)OC)(c3cc4c(cc3OC)N(C)[C@H]3[C@@](O)(C(=O)OC)[C@H](OC(C)=O)[C@]5(CC)C=CCN6CC[C@]43[C@@H]65)C2)C1`: the pIC50 is 5.07 in the assay with HCT-116/VM46 [3] and 6.28 with HCT-116 [4].

In the case of `CC[C@]1(NC)C[C@H]2CN(CCc3c([nH]c4ccccc34)[C@@](C(=O)OC)(c3cc4c(cc3OC)N(C)[C@H]3[C@@](O)(C(=O)OC)[C@H](OC(C)=O)[C@]5(CC)C=CCN6CC[C@]43[C@@H]65)C2)C1`, the pIC50 is 5.07 in the assay with HCT-116/VM46 [3] and 7.22 in the assay with HCT-116 [4].

As to `CC[C@]1(NC(=O)Nc2ccccc2OC)C[C@H]2CN(CCc3c([nH]c4ccccc34)[C@@](C(=O)OC)(c3cc4c(cc3OC)N(C)[C@H]3[C@@](O)(C(=O)OC)[C@H](OC(C)=O)[C@]5(CC)C=CCN6CC[C@]43[C@@H]65)C2)C1`, the “Ratio IC50” value in the assay on HCT-116 [2] is on record as 10. The pIC50 is 7.19 in the assay on HCT-116/VM46 [3] and 9.11 with HCT-116 [4].

With `CC[C@]1(NC(=O)N2CCOCC2)C[C@H]2CN(CCc3c([nH]c4ccccc34)[C@@](C(=O)OC)(c3cc4c(cc3OC)N(C)[C@H]3[C@@](O)(C(=O)OC)[C@H](OC(C)=O)[C@]5(CC)C=CCN6CC[C@]43[C@@H]65)C2)C1`, the pIC50 with HCT-116/VM46 [3] is 6.44; with HCT-116 [4], 8.35.

As for `CC[C@]1(NC(=O)Nc2cccc(OC)c2)C[C@H]2CN(CCc3c([nH]c4ccccc34)[C@@](C(=O)OC)(c3cc4c(cc3OC)N(C)[C@H]3[C@@](O)(C(=O)OC)[C@H](OC(C)=O)[C@]5(CC)C=CCN6CC[C@]43[C@@H]65)C2)C1`, in the assay on HCT-116 [2], the “Ratio IC50” value was 10. In addition, the pIC50 is 7.10 with HCT-116/VM46 [3] and 9.11 with HCT-116 [4].

As to `CC[C@]1(NC(=O)NC)C[C@H]2CN(CCc3c([nH]c4ccccc34)[C@@](C(=O)OC)(c3cc4c(cc3OC)N(C)[C@H]3[C@@](O)(C(=O)OC)[C@H](OC(C)=O)[C@]5(CC)C=CCN6CC[C@]43[C@@H]65)C2)C1`, the “Ratio IC50” value with HCT-116 [2] is 10. In addition, the figures for the pIC50 with HCT-116/VM46 [3] and in the assay on HCT-116 [4] were 6.28 and 9.09, respectively.

Consider `CC[C@]1(NC(=O)Nc2ccc(F)cc2)C[C@H]2CN(CCc3c([nH]c4ccccc34)[C@@](C(=O)OC)(c3cc4c(cc3OC)N(C)[C@H]3[C@@](O)(C(=O)OC)[C@H](OC(C)=O)[C@]5(CC)C=CCN6CC[C@]43[C@@H]65)C2)C1`, for which the results for the pIC50 in the assay on HCT-116/VM46 [3] and with HCT-116 [4] were 6.40 and 8.41, respectively.

Source of the values: ChEMBL document CHEMBL2311295 (J Med Chem, 2013).
